In experiment [1] the target is Uracil nucleotide/cysteinyl leukotriene receptor (Rattus norvegicus, UniProt Q09QM4). In words: Agonist activity at rat GPR17 expressed in HEK293 cells assessed as induction of intracellular calcium mobilization by calcium 5-dye based assay. It is filed as functional, cell-based. In a few lines:
(§1)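 HEK293 cells expressing rat or mouse GPR17 were seeded at 60,000 cells/well on poly-D-lysine plates and loaded 40 min with Calcium 5 indicator dye. Calcium signals were read on a plate reader. EC50 was obtained by nonlinear regression of concentration-response data. Means ± SEM from 3 independent experiments.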

For experiment [2], the target named is Uracil nucleotide/cysteinyl leukotriene receptor (Mus musculus, UniProt Q6NS65). In words: Agonist activity at mouse GPR17 expressed in HEK293 cells assessed as induction of intracellular calcium mobilization by calcium 5-dye based assay. It is filed as functional, cell-based. In outline: as §1
Experiment [3] addresses P2Y purinoceptor 1 (Homo sapiens) (UniProt P47900). In words: Agonist activity at human P2Y1 receptor transfected in human 1321N1 cells assessed as induction of calcium mobilization after 30 mins in presence of ADP by fluo-4 dye based assay. The format is functional, cell-based. In outline:
(§2)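 Calcium mobilization was measured in 1321N1 astrocytoma cells stably transfected with human P2Y1, P2Y2, P2Y4 or P2Y6 receptors, read on a Flexstation III microplate reader.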
(In general: A change in cytosolic calcium serves as a functional read-out for many receptors and channels.)

For the next experiment, the target named is P2Y purinoceptor 2 (Homo sapiens, UniProt P41231). In words: Agonist activity at human P2Y2 receptor transfected in human 1321N1 cells assessed as induction of calcium mobilization after 30 mins in presence of UTP by fluo-4 dye based assay. It is filed as functional, cell-based. In outline: as §2
Experiment [4] concerns the target P2Y purinoceptor 4 (Homo sapiens) (UniProt P51582). In words: Agonist activity at human P2Y4 receptor transfected in human 1321N1 cells assessed as induction of calcium mobilization after 30 mins in presence of UTP by fluo-4 dye based assay. The format is functional, cell-based. In a few lines: as §2
Experiment [5] addresses P2Y purinoceptor 6 (Homo sapiens) (UniProt Q15077). In words: Agonist activity at human P2Y6 receptor transfected in human 1321N1 cells assessed as induction of calcium mobilization after 30 mins in presence of UDP by fluo-4 dye based assay. The format is functional, cell-based. In a few lines:
as §2

Experiment [6] concerns the target P2Y purinoceptor 12 (Homo sapiens) (UniProt Q9H244). In words: Agonist activity at human P2Y12 receptor transfected in CHO cells assessed as induction of beta-arrestin translocation. The format is functional, cell-based. In outline: (§3)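 β-Arrestin translocation assays were run in CHO cells stably transfected with human P2Y12 or P2Y14 receptors.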
For experiment [7], the target named is T1, P2Y purinoceptor 14 (Homo sapiens) (UniProt Q15391).
T1 sequence (whole entry): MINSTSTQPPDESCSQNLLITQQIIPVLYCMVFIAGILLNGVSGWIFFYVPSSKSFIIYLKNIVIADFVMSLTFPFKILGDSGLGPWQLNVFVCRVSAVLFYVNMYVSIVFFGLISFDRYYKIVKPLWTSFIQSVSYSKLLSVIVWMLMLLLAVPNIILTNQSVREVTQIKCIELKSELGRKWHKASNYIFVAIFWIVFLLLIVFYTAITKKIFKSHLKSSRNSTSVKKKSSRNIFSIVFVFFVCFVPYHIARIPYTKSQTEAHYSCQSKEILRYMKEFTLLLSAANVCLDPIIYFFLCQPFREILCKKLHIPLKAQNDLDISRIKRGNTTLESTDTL
In words: Agonist activity at human P2Y14 receptor transfected in CHO cells assessed as induction of beta-arrestin translocation. It is filed as functional, cell-based. In outline:
as §3

Experiment [8] in a line: Selectivity ratio of EC50 for rat GPR17 expressed in HEK293 cells to EC50 for human GPR17 expressed in human 1321N1 cells. It is filed as cell-based.
Experiment [9] in a line: Selectivity ratio of EC50 for mouse GPR17 expressed in HEK293 cells to EC50 for human GPR17 expressed in human 1321N1 cells. It is filed as cell-based.
Experiment [10] concerns the target T2, Uracil nucleotide/cysteinyl leukotriene receptor (Homo sapiens, UniProt Q13304). In words: Displacement of [3H]PSB-12150 from human GPR17 expressed in CHO cell membranes after 60 mins by liquid scintillation counting. In a few lines:
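Membranes from CHO cells stably expressing human GPR17 were incubated 60 min at 25°C with 25 nM [3H]PSB-12150 (17 Ci/mmol), 10 mM MgCl2 and increasing test compound concentrations. Bound radioligand was separated by GF/B filtration and counted by liquid scintillation. Nonspecific binding was defined with 100 µM unlabeled PSB-12150. Ki came from the Cheng-Prusoff equation with KD 1190 nM. Three independent experiments in duplicate.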
(In general: Loss of bound radioactivity is the signal in a displacement assay; it reports binding, not function.)

Experiment [11] has as its target T2, Uracil nucleotide/cysteinyl leukotriene receptor. The experiment can be described thus: Agonist activity at human GPR17 expressed in human 1321N1 cells assessed as induction of calcium mobilization after 1 hr by Oregon Green BAPTA-1/AM dye-based fluorescence assay. It is filed as functional, cell-based. In a few lines:
(§4)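 Stably transfected 1321N1 astrocytoma cells were trypsin/EDTA-harvested, held 45 min at 37°C, then loaded 1 h at 25°C in KRH buffer pH 7.4 with 3 µM Oregon Green BAPTA-1/AM and 1% Pluronic F127, washed, and plated at ~16,000 cells/well. Fluorescence was read at 520 nm for 30 s after compound injection. Efficacy was expressed relative to the maximum given by 10 µM MDL 29,951. EC50 came from concentration-response curves, run for compounds exceeding 50% stimulation at 10 µM. At least three independent experiments, each in duplicate.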

The target is the same in experiment [12]. In words: Agonist activity at human GPR17 expressed in human 1321N1 cells assessed as induction of calcium mobilization at >30 uM after 1 hr by Oregon Green BAPTA-1/AM dye-based fluorescence assay relative to control. The format is functional, cell-based.
In the next experiment the target is Glutamate NMDA receptor. The experiment can be described thus: Displacement of [3H]CCP from NMDA receptor glutamate binding site in rat cortical and hippocampal membranes.
The target of experiment [13] is T2, Uracil nucleotide/cysteinyl leukotriene receptor. The experiment can be described thus: Agonist activity at human GPR17 expressed in human 1321N1 cells assessed as induction of calcium mobilization after 1 hr by Oregon Green BAPTA-1/AM dye-based fluorescence assay relative to MDL 29,951. It is filed as functional, cell-based. In a few lines: as §4
Experiment [14] concerns the target Uracil nucleotide/cysteinyl leukotriene receptor (Rattus norvegicus) (UniProt Q09QM4). In words: Agonist activity at rat GPR17 expressed in HEK293 cells assessed as induction of intracellular calcium mobilization at 10 uM by calcium 5-dye based assay relative to MDL 29,951. It is filed as functional, cell-based.
The target in experiment [15] is Uracil nucleotide/cysteinyl leukotriene receptor (Mus musculus) (UniProt Q6NS65). The experiment can be described thus: Agonist activity at mouse GPR17 expressed in HEK293 cells assessed as induction of intracellular calcium mobilization at 10 uM by calcium 5-dye based assay relative to MDL 29,951. It is filed as functional, cell-based.
For another experiment, the species on record is Homo sapiens. In words: Selectivity ratio of EC50 for human P2Y2 receptor transfected in human 1321N1 cells to EC50 for human GPR17 expressed in human 1321N1 cells. The format is cell-based.
In experiment [16] the target is T2, Uracil nucleotide/cysteinyl leukotriene receptor. The experiment can be described thus: Agonist activity at human GPR17 expressed in human 1321N1 cells assessed as induction of calcium mobilization at 30 uM after 1 hr by Oregon Green BAPTA-1/AM dye-based fluorescence assay relative to control. It is filed as functional, cell-based.
Experiment [17] shares this target. In words: Agonist activity at human GPR17 expressed in human 1321N1 cells assessed as induction of calcium mobilization at >10 uM after 1 hr by Oregon Green BAPTA-1/AM dye-based fluorescence assay relative to control. The format is functional, cell-based.
For experiment [18] the target is unchanged. The experiment can be described thus: Agonist activity at human GPR17 expressed in human 1321N1 cells assessed as induction of calcium mobilization at >=10 uM after 1 hr by Oregon Green BAPTA-1/AM dye-based fluorescence assay relative to control. The format is functional, cell-based.

Active and inactive are the calls of the source. The rule behind the calls is not given here.

Nine compounds from ChEMBL document CHEMBL4196130, “3-(2-Carboxyethyl)indole-2-carboxylic Acid Derivatives: Structural Requirements and Properties of Potent Agonists of the Orphan G Protein-Coupled Receptor GPR17” (J Med Chem, 2018) can be followed below.

P2Y purinoceptor 6 (Homo sapiens), sequence (Q15077 whole entry): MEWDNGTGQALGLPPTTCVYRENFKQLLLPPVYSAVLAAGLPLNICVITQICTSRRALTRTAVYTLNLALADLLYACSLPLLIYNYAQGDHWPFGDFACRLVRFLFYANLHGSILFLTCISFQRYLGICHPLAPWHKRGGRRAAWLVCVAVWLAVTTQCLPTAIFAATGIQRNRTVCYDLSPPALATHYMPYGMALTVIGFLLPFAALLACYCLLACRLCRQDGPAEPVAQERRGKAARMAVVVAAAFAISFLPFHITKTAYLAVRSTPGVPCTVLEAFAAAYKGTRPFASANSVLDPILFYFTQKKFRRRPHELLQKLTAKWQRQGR
P2Y purinoceptor 1 (Homo sapiens), sequence (P47900 whole entry): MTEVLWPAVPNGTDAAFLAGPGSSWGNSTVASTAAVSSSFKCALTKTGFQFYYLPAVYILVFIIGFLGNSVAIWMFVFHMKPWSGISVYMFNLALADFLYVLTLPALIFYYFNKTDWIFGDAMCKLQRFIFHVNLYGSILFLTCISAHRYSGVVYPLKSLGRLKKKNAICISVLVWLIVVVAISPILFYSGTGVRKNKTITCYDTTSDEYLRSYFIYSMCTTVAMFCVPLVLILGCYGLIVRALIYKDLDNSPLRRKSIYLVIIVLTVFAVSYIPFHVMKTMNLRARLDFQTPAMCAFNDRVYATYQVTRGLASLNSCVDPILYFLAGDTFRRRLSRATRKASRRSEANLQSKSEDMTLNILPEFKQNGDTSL
Uracil nucleotide/cysteinyl leukotriene receptor (Rattus norvegicus, UniProt Q09QM4), sequence (Q09QM4 whole entry): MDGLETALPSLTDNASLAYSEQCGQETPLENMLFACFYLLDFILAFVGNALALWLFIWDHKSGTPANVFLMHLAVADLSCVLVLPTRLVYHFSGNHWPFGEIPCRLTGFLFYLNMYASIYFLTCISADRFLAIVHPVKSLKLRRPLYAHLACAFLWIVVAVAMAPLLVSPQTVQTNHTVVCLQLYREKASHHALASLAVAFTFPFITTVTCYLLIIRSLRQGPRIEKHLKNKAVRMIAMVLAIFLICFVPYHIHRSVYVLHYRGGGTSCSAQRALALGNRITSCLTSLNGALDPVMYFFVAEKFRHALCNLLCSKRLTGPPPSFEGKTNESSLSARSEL
P2Y purinoceptor 12 (Homo sapiens), sequence (Q9H244 whole entry): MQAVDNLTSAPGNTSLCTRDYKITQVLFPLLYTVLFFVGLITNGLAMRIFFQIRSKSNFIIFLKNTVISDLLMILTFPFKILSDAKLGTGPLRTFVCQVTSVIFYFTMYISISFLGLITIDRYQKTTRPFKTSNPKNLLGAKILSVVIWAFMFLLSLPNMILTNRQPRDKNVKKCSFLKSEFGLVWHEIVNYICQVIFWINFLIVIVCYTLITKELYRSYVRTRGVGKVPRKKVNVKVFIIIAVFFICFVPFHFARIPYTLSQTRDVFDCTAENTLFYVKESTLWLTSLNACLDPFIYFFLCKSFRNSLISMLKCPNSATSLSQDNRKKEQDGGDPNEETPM
P2Y purinoceptor 4 (Homo sapiens), sequence (P51582 whole entry): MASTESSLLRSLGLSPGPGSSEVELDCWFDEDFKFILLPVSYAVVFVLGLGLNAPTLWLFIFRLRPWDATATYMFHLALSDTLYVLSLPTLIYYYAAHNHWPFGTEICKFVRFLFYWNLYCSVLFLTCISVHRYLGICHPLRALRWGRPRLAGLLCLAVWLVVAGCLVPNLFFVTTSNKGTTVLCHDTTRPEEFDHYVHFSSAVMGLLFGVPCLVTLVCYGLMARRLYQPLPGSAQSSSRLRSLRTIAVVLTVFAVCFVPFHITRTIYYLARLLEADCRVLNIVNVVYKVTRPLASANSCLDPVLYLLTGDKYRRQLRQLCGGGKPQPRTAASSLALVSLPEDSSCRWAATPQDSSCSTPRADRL
P2Y purinoceptor 2, sequence (P41231 whole entry): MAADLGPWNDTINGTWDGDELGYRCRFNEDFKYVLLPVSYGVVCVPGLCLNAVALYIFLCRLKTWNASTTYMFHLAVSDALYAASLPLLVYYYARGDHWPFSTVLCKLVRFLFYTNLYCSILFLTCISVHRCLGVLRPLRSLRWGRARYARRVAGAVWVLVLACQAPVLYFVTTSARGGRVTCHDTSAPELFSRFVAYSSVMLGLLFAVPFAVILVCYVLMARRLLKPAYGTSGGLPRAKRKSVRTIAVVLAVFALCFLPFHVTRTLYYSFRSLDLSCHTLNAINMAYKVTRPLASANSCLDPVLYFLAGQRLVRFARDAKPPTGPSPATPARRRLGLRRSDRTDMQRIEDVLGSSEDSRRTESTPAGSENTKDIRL
Uracil nucleotide/cysteinyl leukotriene receptor (Mus musculus, UniProt Q6NS65), sequence (Q6NS65 whole entry): as the sequence (Q09QM4 whole entry) above, with D2N, T6A, A15S, S270A counted along it
T2 sequence (Q13304 whole entry): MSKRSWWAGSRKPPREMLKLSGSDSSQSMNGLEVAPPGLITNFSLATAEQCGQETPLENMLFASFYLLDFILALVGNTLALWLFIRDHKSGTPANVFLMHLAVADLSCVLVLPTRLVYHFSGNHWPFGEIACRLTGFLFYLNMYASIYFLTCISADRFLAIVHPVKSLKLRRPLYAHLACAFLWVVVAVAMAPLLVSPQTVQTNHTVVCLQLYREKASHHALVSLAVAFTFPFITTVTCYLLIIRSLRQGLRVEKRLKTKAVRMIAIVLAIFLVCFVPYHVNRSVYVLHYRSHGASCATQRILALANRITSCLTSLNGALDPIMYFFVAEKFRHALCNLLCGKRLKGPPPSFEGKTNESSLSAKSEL
Uracil nucleotide/cysteinyl leukotriene receptor (Rattus norvegicus), sequence (Q09QM4 whole entry): as the sequence (Q09QM4 whole entry) above
Uracil nucleotide/cysteinyl leukotriene receptor (Mus musculus), sequence (Q6NS65 whole entry): as the sequence (Q09QM4 whole entry) above, with D2N, T6A, A15S, S270A counted along it

With `O=C(O)CCc1c(C(=O)O)[nH]c2cc(Cl)cc(Cl)c12`, the 50% effective concentration (EC50) (as a rule, the concentration needed to bring the measured effect to its halfway point) in experiment [1] is 0.705 µM; in [2] it was 1.11 µM. For the same compound, the outcome (in experiment [3]; on P2Y purinoceptor 2; in [4]; in [5]; in [6]; in [7]) was inactive. For the same compound, the Ratio EC50 in experiment [8] and in experiment [9] was 2 to 6 each time. Moreover, the Ki (in general, a dissociation constant, usually derived from enzyme kinetics or from competition with a known ligand) in [10] was determined as 2.45 µM.
Consider `O=C(O)CCc1c(C(=O)O)[nH]c2c(Cl)cccc12`, for which, in experiment [11], the EC50 was > 30 µM. Moreover, the Activity in experiment [12] is 5%. Besides, the IC50 (as a rule, the concentration that gives 50% inhibition) at Glutamate NMDA receptor was > 1000 µM.
Take `CCCCCCOc1cc(Cl)c2c(CCC(=O)O)c(C(=O)O)[nH]c2c1`: the EC50 in experiment [11] is 0.067 µM; in [1] it was 2.3 µM; in experiment [2], 3.03 µM; on P2Y purinoceptor 2, ≥ 50 µM. The values for the maximal effect (Emax) in experiment [13], in experiment [14] and in experiment [15] were 95%, 77% and 59%, respectively. Moreover, the result in [3], in [4], in experiment [5], in experiment [6] and in [7] was inactive. For the same compound, the Ratio EC50 in the experiment filed under Homo sapiens is > 700; in [8], 34 to 48; in [9] it was 34 to 48. This compound also showed an inhibition constant Ki in [10] of 13.1 µM.
Turning to `CCCCCCOc1ccc2c(CCC(=O)O)c(C(=O)O)[nH]c2c1`, the EC50 in experiment [11] stood at 0.115 µM; in experiment [1], 5.31 µM; in experiment [2] it was 5.51 µM. Also, the Emax (as a rule, the size of the effect at its maximum, as opposed to the concentration needed) stood at 62% in experiment [13], 53% in experiment [14] and 28% in experiment [15]. Also, the result (in experiment [3]; on P2Y purinoceptor 2; in experiment [4]; in experiment [5]; in experiment [6]; in experiment [7]) was inactive. For the same compound, the Ratio EC50 in [8] and in experiment [9] was 34 to 48 each time. Further, the Ki in experiment [10] was determined as 1.5 µM.
Turning to `O=C(O)CCc1c(C(=O)O)[nH]c2cccc(Cl)c12`, the EC50 in experiment [11] was determined as 30 µM. For the same compound, the Activity in experiment [16] came out at 52%.
Take `O=C(O)CCc1c(C(=O)O)[nH]c2ccc(Cl)cc12`: the EC50 in experiment [11] was > 30 µM. Moreover, the Activity in [12] is 11%. The IC50 on Glutamate NMDA receptor was determined as 35 µM.
With `CCCCCCOc1cc(Cl)cc2[nH]c(C(=O)O)c(CCC(=O)O)c12`, the concentration for a half-maximal effect (EC50) in experiment [11] is > 10 µM. For the same compound, the Activity in experiment [17] came to 40%.
Consider `O=C(O)CCc1c(C(=O)O)[nH]c2cccc(F)c12`, for which the EC50 in experiment [11] is ≥ 10 µM. Besides, the Activity in experiment [18] was determined as 44%.
In the case of `CCCCCCCCOc1cc(Cl)cc2[nH]c(C(=O)O)c(CCC(=O)O)c12`, the half-maximal effective concentration (EC50) in experiment [11] was > 10 µM. Moreover, the Activity in experiment [17] is 25%.
